The text below walks through data of ChEMBL document CHEMBL1140112, “Desferrithiocin analogues and nephrotoxicity” (J Med Chem, 2008).

Data set [1] has as its system Rattus norvegicus. In words: Iron-clearing efficiency in non-iron-overloaded Sprague-Dawley rat at 300 umol/kg, po after 24 hrs relative to control. Type of data set: functional. A digest of the protocol:
(§1)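 Non-iron-overloaded, bile duct-cannulated male Sprague-Dawley rats (400-450 g) got a single 300 µmol/kg dose by oral gavage, as the monosodium salt in distilled water. Bile was collected at 3 h intervals for 24 h and urine at 24 h, with iron by atomic absorption. ICE = treated minus control iron excretion, divided by theoretical output (2:1 complex), as %. n = 3-8; mean ± SEM.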

Data set [2] has as its system Rattus norvegicus. In words: Iron-clearing efficiency in non-iron-overloaded Sprague-Dawley rat assessed as bile iron excretion at 300 umol/kg, po relative to control. Type of data set: functional. An outline of the steps: as §1
In data set [3] the test system is Rattus norvegicus. In words: Iron-clearing efficiency in non-iron-overloaded Sprague-Dawley rat assessed as urine iron excretion at 300 umol/kg, po relative to control. Type of data set: functional. A digest of the protocol:
as §1

In data set [4] the test system is Sapajus apella. In words: Iron-clearing efficiency in iron-overloaded Cebus apella at 150 umol/kg, po relative to control. It is filed as functional. An outline of the steps:
(§2)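 Iron-overloaded Cebus apella were dosed once by oral gavage with the monosodium salt (free acid plus 1 equiv NaOH in distilled water; one ligand in 40% Cremophor RH-40/water). Feces and urine were collected at 24 h intervals from 4 d pre-drug to 5 d post-drug, and iron was read by flame AAS. ICE = 2-day post-drug iron minus mean 4-day baseline, divided by theoretical output (2:1 complex), as %. Mean ± SEM.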

Data set [5] relates to Sapajus apella. In words: Iron-clearing efficiency in iron-overloaded Cebus apella assessed as bile iron excretion at 150 umol/kg, po relative to control. Type of data set: functional.
In data set [6] the test system is Sapajus apella. In words: Iron-clearing efficiency in iron-overloaded Cebus apella assessed as urine iron excretion at 150 umol/kg, po relative to control. Type of data set: functional. A digest of the protocol:
as §2

Data set [7] is described as follows: Apparent partition coefficient, log P at pH 7.4 by shake flask method. It is filed as physicochemical. The settings on record: octanol/water; for logD: read-out: LogD7.4. An outline of the steps:
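Apparent partition between octanol and water, expressed as log of the fraction in the octanol layer (log P_app); direct shake-flask method in Tris buffer, pH 7.4.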

Data set [8] relates to Rattus norvegicus. In words: Nephrotoxicity in non-iron-overloaded Sprague-Dawley rat at 300 umol/kg, po. Type of data set: toxicity, organism-based. The settings on record: in vivo. A digest of the protocol: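 Male Sprague-Dawley rats (400-450 g), not iron-overloaded, bile duct-cannulated, each given a single 300 µmol/kg oral gavage dose.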

In the case of `COCCOCCOCCOc1ccc(C2=N[C@@](C)(C(=O)[O-])CS2)c(O)c1.[Na+]`, the Activity with Rattus norvegicus [1] is 5.5%; with Rattus norvegicus [2], 90%; in the data set with Rattus norvegicus [3] it was 10%; in the data set with Sapajus apella [4] it was 25.4%; in the data set with Sapajus apella [5], 96%; in the data set on Sapajus apella [6], 4%.
Consider `COc1ccc(C2=N[C@@](C)(C(=O)[O-])CS2)c(O)c1.[Na+]`, for which the Activity was determined as 6.6% in the data set on Rattus norvegicus [1]; 98% with Rattus norvegicus [2]; 2% in the data set on Rattus norvegicus [3]; 24.4% in the data set with Sapajus apella [4]; 91% with Sapajus apella [5]; 9% in the data set on Sapajus apella [6].
On to `C[C@]1(C(=O)[O-])CSC(c2ccc(O)cc2O)=N1.[Na+]` [DEFERITRIN SODIUM], for which the Activity turned out to be 1.1% in the data set on Rattus norvegicus [1]; 100% in the data set with Rattus norvegicus [2]; 0% in the data set with Rattus norvegicus [3]; 16.8% with Sapajus apella [4]; 88% in the data set on Sapajus apella [5]; 12% in the data set with Sapajus apella [6].
For the compound `COc1ccc(O)c(C2=N[C@@](C)(C(=O)[O-])CS2)c1.[Na+]`, the logD in data set [7] was -0.61. The Activity is 6.3% with Rattus norvegicus [1]; 95% in the data set on Rattus norvegicus [2]; 5% with Rattus norvegicus [3]; 18.9% in the data set on Sapajus apella [4]; 94% in the data set with Sapajus apella [5]; 6% in the data set on Sapajus apella [6].
On to `CCOc1ccc(C2=N[C@@](C)(C(=O)[O-])CS2)c(O)c1.[Na+]`, for which the LogD7.4 in data set [7] is reported as -0.04. Also, the figures for the Activity with Rattus norvegicus [1], with Rattus norvegicus [2] and in the data set with Rattus norvegicus [3] were 18%, 100% and 0%, respectively.
For the compound `CCCCCCCCOc1ccc(C2=N[C@@](C)(C(=O)[O-])CS2)c(O)c1.[Na+]`, the LogD7.4 in data set [7] stood at 1.53. The Activity is 6.4% with Rattus norvegicus [1], 94% in the data set on Rattus norvegicus [2] and 6% in the data set on Rattus norvegicus [3].
`CCCCCCCCOc1ccc(O)c(C2=N[C@@](C)(C(=O)[O-])CS2)c1.[Na+]`: the LogD7.4 in data set [7] is listed as 1.56. The Activity in the data set on Rattus norvegicus [1] worked out at 4%; in the data set with Rattus norvegicus [2] it was 97%; in the data set on Rattus norvegicus [3], 3%.
For the compound `C[C@]1(C(=O)[O-])CSC(c2cc(O)ccc2O)=N1.[Na+]`, the logD in data set [7] is -1.14. Besides, the Activity is on record as 1% in the data set with Rattus norvegicus [1]; 99% with Rattus norvegicus [2]; 1% with Rattus norvegicus [3]; 12.6% in the data set on Sapajus apella [4]; 88% in the data set with Sapajus apella [5]; 12% in the data set with Sapajus apella [6].
Turning to `CCCCOc1ccc(C2=N[C@@](C)(C(=O)[O-])CS2)c(O)c1.[Na+]`, in data set [7], the LogD7.4 is given as 1.02. Moreover, the Activity with Rattus norvegicus [1] is given as 13.1%; in the data set on Rattus norvegicus [2], 98%; in the data set on Rattus norvegicus [3] it was 2%; with Rattus norvegicus [8], “Toxic”.
In the case of `CCCCCCCCOc1cc(O)c(C2=N[C@@](C)(C(=O)[O-])CS2)cc1OCCCCCCCC.[Na+]`, the LogD7.4 in data set [7] was found to be 2.05. In addition, the Activity with Rattus norvegicus [1] is on record as less than 0.5%.
`CCCCOc1ccc(O)c(C2=N[C@@](C)(C(=O)[O-])CS2)c1.[Na+]`: the LogD7.4 in data set [7] is 0.94. Moreover, the Activity is given as 21% in the data set with Rattus norvegicus [1], 99% in the data set on Rattus norvegicus [2], 1% in the data set with Rattus norvegicus [3] and “Toxic” in the data set on Rattus norvegicus [8].
